Structures are written as SMILES. Calls of active or inactive are those of the source.

The values below come from ChEMBL document CHEMBL1138340, “Cannabilactones: a novel class of CB2 selective agonists with peripheral analgesic activity” (J Med Chem, 2007).

Cannabinoid receptor 1, sequence (P20272 whole entry): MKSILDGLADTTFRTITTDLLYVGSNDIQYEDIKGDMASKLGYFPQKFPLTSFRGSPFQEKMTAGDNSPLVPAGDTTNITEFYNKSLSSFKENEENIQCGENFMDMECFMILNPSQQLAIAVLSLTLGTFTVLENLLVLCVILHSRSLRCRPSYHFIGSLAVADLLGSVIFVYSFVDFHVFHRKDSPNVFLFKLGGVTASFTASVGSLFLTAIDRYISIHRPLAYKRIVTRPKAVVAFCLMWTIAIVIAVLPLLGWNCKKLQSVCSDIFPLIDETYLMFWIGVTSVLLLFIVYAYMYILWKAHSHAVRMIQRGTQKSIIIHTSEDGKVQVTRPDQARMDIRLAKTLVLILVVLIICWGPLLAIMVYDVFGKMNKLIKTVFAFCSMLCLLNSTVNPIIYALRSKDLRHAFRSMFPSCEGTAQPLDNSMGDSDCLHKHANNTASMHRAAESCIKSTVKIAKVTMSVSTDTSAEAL
Cannabinoid receptor 2 (Mus musculus), sequence (P47936 whole entry): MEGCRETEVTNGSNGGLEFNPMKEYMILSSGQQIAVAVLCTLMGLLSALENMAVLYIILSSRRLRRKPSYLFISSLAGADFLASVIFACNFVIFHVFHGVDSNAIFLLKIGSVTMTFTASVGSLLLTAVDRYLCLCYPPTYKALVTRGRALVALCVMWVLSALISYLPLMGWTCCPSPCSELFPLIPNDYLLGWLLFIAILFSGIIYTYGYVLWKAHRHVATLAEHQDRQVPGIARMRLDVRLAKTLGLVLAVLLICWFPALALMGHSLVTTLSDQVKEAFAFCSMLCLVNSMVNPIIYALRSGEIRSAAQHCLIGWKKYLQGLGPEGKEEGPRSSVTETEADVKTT

The test system of the first data set is Rattus norvegicus. As to the kind of experiment: Antinociceptive activity in sc dosed Sprague-Dawley rat assessed as paw withdrawal latency to radiant heat after 20 mins. Format: functional.
Settings: not given
In a few lines:
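Male Sprague–Dawley rats, 200–300 g. Drug in DMSO, 50 µL, injected subcutaneously into the plantar hindpaw 20 min before testing. […] A50 (dose giving 50% MPE) taken from dose–response curves by Tallarida–Murray. n=6 per group, mean ± SEM.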
As to `CCCCCCC(C)(C)c1cc(O)c2c(c1)oc(=O)c1ccc(O)cc12`, the A50 worked out at 4.5 mg/kg.

Consider `CCCCCCC(C)(C)c1cc(O)c2c(c1)oc(=O)c1ccc(OC)cc12`, for which the A50 worked out at 1.6 mg/kg.

The next data set concerns the target Cannabinoid receptor 2 (Mus musculus) (UniProt P47936). As to the kind of experiment: Agonist activity at CB2 receptor in mouse spleen membranes assessed as inhibition of forskolin-stimulated cAMP production. Format: functional, cell membranes. Conditions: Membrane. In general terms: Cyclic AMP is a second messenger, typically raised through Gs and lowered through Gi signalling.
Take `CCCCCCC(C)(C)c1cc(O)c2c(c1)oc(=O)c1ccc(O)cc12`: the outcome was Active.

As to `CCCCCCC(C)(C)c1cc(O)c2c(c1)oc(=O)c1ccc(OC)cc12`, the result was Active.

Test system in another data set: not listed separately
Description: Selectivity of mouse CB2 receptor over rat CB1 receptor.
Settings: not given
In a few lines:
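Ratio of Ki values from [3H]CP55,940 displacement using rat brain synaptosomal membranes (CB1) and mouse spleen membranes (CB2). Both incubated 1 h at 30 °C in TME with 0.1% BSA. IC50 from three independent experiments converted to Ki by Cheng–Prusoff.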
`CCCCCCC(C)(C)c1cc(O)c2c(c1)OC(C)(C)c1ccc(OC)cc1-2`: the Ratio Ki is 0.92.

`CCCCCCC(C)(C)c1cc(O)c2c(c1)OC(C)(C)c1ccc(C)cc1-2`: the Ratio Ki came to 0.86.

As for `CCCCCCC(C)(C)c1cc(O)c2c(c1)OC(C)(C)c1ccc(O)cc1-2`, the Ratio Ki came out at 0.54.

For `CCCCCCC(C)(C)c1cc(O)c2c(c1)oc(=O)c1ccc(O)cc12`, the Ratio Ki is 490.

Take `CCCCCCC(C)(C)c1cc(O)c2c(c1)oc(=O)c1ccc(OC)cc12`: the Ratio Ki came to 54.

Another data set relates to Rattus norvegicus. As to the kind of experiment: Neurotoxicity in Sprague-Dawley rat assessed as ambulation on rotarod apparatus at 3.3 mg/kg, ip after 15 mins. Type of data set: toxicity, organism-based. Also noted: dose 3.3 mg/kg, route intraperitoneal. The conditions noted are these: in vivo, 0.25 h. In short, it runs like this: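 Rats trained to stay 180 s on a rotarod at 10 rpm. Drug given i.p. at 3.3 mg/kg. Time to fall recorded 15 min after dosing, with a 180 s cutoff; comparison is to vehicle baseline.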
In general terms: The rotarod test checks motor coordination on a turning rod.
On to `CCCCCCC(C)(C)c1cc(O)c2c(c1)oc(=O)c1ccc(O)cc12`, for which the Activity result was “Non-toxic”.

A further data set has as its target Cannabinoid receptor 1 (Rattus norvegicus, UniProt P20272). Description: Displacement of [3H]CP-55940 from CB1 receptor in rat brain synaptosomes. Type of data set: subcellular.
Settings: not given
In a few lines:
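Test ligand at eight concentrations in DMSO. Incubation 1 h at 30 °C in TME buffer (25 mM Tris, 5 mM MgCl2, 1 mM EDTA) with 0.1% BSA. Nonspecific binding defined with 200 nM CP55,940. Bound ligand separated by rapid filtration and read by scintillation counting. Data from three independent experiments fitted by four-parameter logistic to give IC50, converted to Ki by Cheng–Prusoff.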
As for `CCCCCCC(C)(C)c1cc(O)c2c(c1)OC(C)(C)c1ccc(OC)cc1-2`, affinity was put at a Ki of 5.4 nM.

For the compound `CCCCCCC(C)(C)c1cc(O)c2c(c1)OC(C)(C)c1ccc(C)cc1-2`, the Ki (as a rule, a measure of affinity in units of concentration, obtained from inhibition or displacement) worked out at 0.95 nM.

`CCCCCCC(C)(C)c1cc(O)c2c(c1)oc(=O)c1ccc(C)cc12` returned a Ki of 39 nM.

For `CCCCCCC(C)(C)c1cc(O)c2c(c1)oc(=O)c1ccc(O)cc12`, the Ki turned out to be 400 nM.

On to `CCCCCCC(C)(C)c1cc(O)c2c(c1)oc(=O)c1ccc(OC)cc12`, for which affinity was put at a Ki of 360 nM.

Another data set deals with Cannabinoid receptor 2 (Mus musculus, UniProt P47936). As to the kind of experiment: Displacement of [3H]CP-55940 from CB2 receptor in mouse spleen membranes. Format: cell membranes, Membrane.
Cannabinoid receptor 2, sequence (P47936 whole entry): as above
Settings: not given
In short, it runs like this: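 Competitive displacement of [3H]CP55,940 (3.08 nM) from rat forebrain synaptosomal membranes (CB1) or frozen mouse spleen membranes (CB2), 40–50 µg protein. Test ligand at eight concentrations in DMSO. Incubation 1 h at 30 °C in TME buffer (25 mM Tris, 5 mM MgCl2, 1 mM EDTA) with 0.1% BSA. Nonspecific binding defined with 200 nM CP55,940. Bound ligand separated by rapid filtration and read by scintillation counting. Data from three independent experiments fitted by four-parameter logistic to give IC50, converted to Ki by Cheng–Prusoff.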
For orientation: In a radioligand displacement assay an active substance lowers the binding of a labelled ligand.
`CCCCCCC(C)(C)c1cc(O)c2c(c1)OC(C)(C)c1ccc(OC)cc1-2`: affinity was put at a Ki of 5.9 nM.

The compound `CCCCCCC(C)(C)c1cc(O)c2c(c1)OC(C)(C)c1ccc(C)cc1-2` displayed a Ki of 1.1 nM.

For the compound `CCCCCCC(C)(C)c1cc(O)c2c(c1)oc(=O)c1ccc(C)cc12`, the Ki turned out to be 3.1 nM. This Ki lies about 2.8-fold higher than the previous one.

In turn, `CCCCCCC(C)(C)c1cc(O)c2c(c1)OC(C)(C)c1ccc(O)cc1-2` returned a Ki of 4.8 nM.

`CCCCCCC(C)(C)c1cc(O)c2c(c1)oc(=O)c1ccc(O)cc12` yielded a Ki of 0.82 nM.

In turn, `CCCCCCC(C)(C)c1cc(O)c2c(c1)oc(=O)c1ccc(OC)cc12` gave a Ki of 6.7 nM. Against the preceding compound, the Ki is about 8.2-fold higher.

Another data set concerns the target Cannabinoid receptor 2 (Mus musculus) (UniProt P47936). Description: Agonist activity at CB2 receptor in mouse spleen membranes at 1 uM after 2 hrs by [35S]GTP-gamma-S binding assay. Format: functional, cell membranes. The conditions noted are these: Membrane. In short, it runs like this:
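Mouse spleen lysed in a cell disruption bomb, centrifuged at 1000 g then 175000 g, and resuspended in TME with 0.1% BSA. Membranes (24–40 µg) incubated 2 h at 30 °C with test compound at 1 µM, 30 µM GDP and 0.05 nM [35S]GTPγS. Nonspecific binding defined with 10 µM unlabeled GTPγS. Bound label measured after GF/B filtration by scintillation counting. Reported with standard deviations.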
`CCCCCCC(C)(C)c1cc(O)c2c(c1)OC(C)(C)c1ccc(OC)cc1-2` registered an Activity of 42%.

`Cc1c(C(=O)c2cccc3ccccc23)c2cccc3c2n1[C@H](CN1CCOCC1)CO3` gave an Activity of 56%.

`CCCCCCC(C)(C)c1cc(O)c2c(c1)oc(=O)c1ccc(O)cc12` showed an Activity of 55%.

`CCCCCCC(C)(C)c1cc(O)c2c(c1)oc(=O)c1ccc(OC)cc12` gave an Activity of 50%.
